Source: ChEMBL document CHEMBL1152869, “An inhibitor of FtsZ with potent and selective anti-staphylococcal activity” (Science, 2008)
≈ marks a conversion by molar mass, not a printed value. Calls of active or inactive are those of the source. The rule behind the calls is not given here.

Experiments:
Bos taurus [1] = organism: Bos taurus; experiment: Enhancement of bovine brain tubulin polymerization at 25 uM
Bacillus subtilis [2] = experiment: Inhibition of cell division in Bacillus subtilis 168 at 50 uM by phase contrast microscopy; assay type: functional, organism-based; conditions: subsp. subtilis str. 168
Staphylococcus aureus [3] = experiment: Antibacterial activity against Staphylococcus aureus bearing FtsZ G196A mutant by broth microdilution method; assay type: functional
Staphylococcus aureus [4] = experiment: Antibacterial activity against Staphylococcus aureus bearing FtsZ N263K mutant by broth microdilution method; assay type: functional
Staphylococcus hominis = experiment: Antibacterial activity against Staphylococcus hominis by broth microdilution method; assay type: functional
Staphylococcus aureus [5] = experiment: Bactericidal activity against Staphylococcus aureus ATCC 29213 assessed as reduction in cell viability at 2 ug/ml within 24 hrs by serial dilution method
Streptococcus pneumoniae = experiment: Antibacterial activity against Streptococcus pneumoniae by broth microdilution method; assay type: functional
Bos taurus [6] = organism: Bos taurus; experiment: Enhancement of bovine brain tubulin polymerization at 64 ug/ml
Bacillus subtilis [7] = experiment: Antibacterial activity against Bacillus subtilis bearing FtsZ V307R mutant by broth microdilution method; assay type: functional
Staphylococcus aureus [8] = experiment: Antibacterial activity against Staphylococcus aureus Smith ATCC 19636 in sc dosed CD1 mouse septicemia model assessed as survival after 7 days; assay type: functional
How it was run: (§1)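 At 1 h post-infection they received a single SC or IV dose of 3, 10 or 30 mg/kg. Controls were vehicle only and vancomycin 3 mg/kg by the same route. Mortality was recorded daily for 7 days, and ED50 was derived from dose-dependent survival.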

Staphylococcus aureus [9] = experiment: Antibacterial activity against Staphylococcus aureus bearing FtsZ R191P mutant by broth microdilution method; assay type: functional
[10] = target: T1, Cell division protein FtsZ (Staphylococcus aureus, UniProt P0A031); experiment: (§2) Inhibition of Staphylococcus aureus FtsZ GTPase activity
T1 sequence (P0A031 whole entry): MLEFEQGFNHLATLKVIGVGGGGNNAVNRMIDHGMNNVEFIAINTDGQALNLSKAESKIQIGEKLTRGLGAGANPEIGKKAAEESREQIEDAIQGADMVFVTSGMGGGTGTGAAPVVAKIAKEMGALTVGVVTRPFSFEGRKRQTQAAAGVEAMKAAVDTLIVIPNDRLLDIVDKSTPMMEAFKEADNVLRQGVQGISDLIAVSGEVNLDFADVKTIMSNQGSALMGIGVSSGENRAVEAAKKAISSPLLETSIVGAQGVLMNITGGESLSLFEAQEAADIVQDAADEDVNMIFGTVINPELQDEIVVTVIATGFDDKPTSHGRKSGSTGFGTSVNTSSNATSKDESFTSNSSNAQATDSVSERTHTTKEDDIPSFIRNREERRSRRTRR
How it was run: (§3)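 S. aureus FtsZ cloned, overexpressed and purified; in vitro GTPase activity measured across a compound concentration series; IC50 derived from concentration-dependent inhibition.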

[11] = target: T2, Cell division protein FtsZ (Staphylococcus aureus) (UniProt P0A031); experiment: as §2; how it was run: as §3
T2 sequence (whole entry): T1 sequence (P0A031 whole entry)

[12] = target: T3, Cell division protein FtsZ (Bacillus subtilis (strain 168)) (UniProt P17865); experiment: Inhibition of GFP-FtsZ localization in Bacillus subtilis 2020 assessed as protein mislocalization to assemble into cytokinetic ring at 8 ug/ml by florescence microscopy
T3 sequence (whole entry): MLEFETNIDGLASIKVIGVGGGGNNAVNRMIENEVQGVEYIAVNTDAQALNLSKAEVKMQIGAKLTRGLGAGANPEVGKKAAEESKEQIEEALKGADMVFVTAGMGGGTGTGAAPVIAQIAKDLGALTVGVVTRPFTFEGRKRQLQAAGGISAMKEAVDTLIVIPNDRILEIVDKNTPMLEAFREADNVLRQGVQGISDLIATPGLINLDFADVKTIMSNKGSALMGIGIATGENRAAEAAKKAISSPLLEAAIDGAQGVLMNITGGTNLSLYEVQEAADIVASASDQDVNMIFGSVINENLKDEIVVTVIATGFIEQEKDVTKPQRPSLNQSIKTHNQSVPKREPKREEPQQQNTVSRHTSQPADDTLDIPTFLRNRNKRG
How it was run: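 B. subtilis 2020 carrying gfp-ftsZ cultured with or without compound at 8 μg/ml; FtsZ localization visualized by fluorescence microscopy.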

Staphylococcus aureus [13] = experiment: Inhibition of cell division in Staphylococcus aureus ATCC 29213 assessed as enlargement of cells at 2 ug/ml within 2 hrs by phase contrast microscopy; assay type: functional, organism-based
How it was run: (§4)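 S. aureus ATCC 29213 cells grown with or without compound at 2 μg/ml; cell morphology examined by phase-contrast microscopy.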

HepG2 = experiment: Cytotoxicity against human HepG2 cells; assay type: cell-based
[14] = test system: Staphylococcus haemolyticus; experiment: Antibacterial activity against Staphylococcus haemolyticus by broth microdilution method; assay type: functional
Haemophilus influenzae = experiment: Antibacterial activity against Haemophilus influenzae by broth microdilution method; assay type: functional
Staphylococcus aureus [15] = experiment: Antibacterial activity against Staphylococcus aureus bearing FtsZ V214F mutant by broth microdilution method; assay type: functional
Staphylococcus aureus [16] = experiment: Antibacterial activity against Staphylococcus aureus Smith ATCC 19636 in ip dosed CD1 mouse septicemia model assessed as survival administered 1 hr postinfection measured after 7 days; assay type: functional
Bacillus subtilis [17] = experiment: Antibacterial activity against Bacillus subtilis bearing FtsZ G196A mutant by broth microdilution method; assay type: functional
Bacillus subtilis [18] = experiment: Antibacterial activity against Bacillus subtilis by broth microdilution method; assay type: functional
[19] = test system: Staphylococcus epidermidis; experiment: Antibacterial activity against Staphylococcus epidermidis by broth microdilution method; assay type: functional
Bacillus subtilis [20] = experiment: Inhibition of cell division in Bacillus subtilis 168 assessed as elongation of cells at 2 ug/ml by phase contrast microscopy; assay type: functional, organism-based; conditions: subsp. subtilis str. 168
How it was run: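 B. subtilis 168 cells grown with or without compound at 2 μg/ml; cell morphology examined by phase-contrast microscopy.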

Bacillus subtilis [21] = experiment: Antibacterial activity against Bacillus subtilis bearing FtsZ V307H mutant by broth microdilution method; assay type: functional
Staphylococcus aureus [22] = experiment: Antibacterial activity against Staphylococcus aureus bearing FtsZ G193D mutant by broth microdilution method; assay type: functional
Staphylococcus aureus [23] = experiment: Antibacterial activity against Staphylococcus aureus by broth microdilution method; assay type: functional
Staphylococcus aureus [24] = experiment: Inhibition of cell division in Staphylococcus aureus ATCC 29213 assessed as enlargement of cells at 2 ug/ml by phase contrast microscopy; assay type: functional, organism-based; how it was run: as §4
Staphylococcus warneri = experiment: Antibacterial activity against Staphylococcus warneri by broth microdilution method; assay type: functional
Escherichia coli = experiment: Antibacterial activity against Escherichia coli by broth microdilution method; assay type: functional
Staphylococcus aureus [25] = experiment: Antibacterial activity against Staphylococcus aureus bearing FtsZ G266S mutant by broth microdilution method; assay type: functional
Staphylococcus aureus [26] = experiment: Antibacterial activity against multidrug-resistant Staphylococcus aureus by broth microdilution method; assay type: functional
Pseudomonas aeruginosa = experiment: Antibacterial activity against Pseudomonas aeruginosa by broth microdilution method; assay type: functional
Enterococcus faecalis = experiment: Antibacterial activity against Enterococcus faecalis by broth microdilution method; assay type: functional
Staphylococcus aureus [27] = experiment: Antibacterial activity against Staphylococcus aureus Smith ATCC 19636 in CD1 mouse septicemia model assessed as survival at 30 mg/kg, iv after 7 days relative to control; assay type: functional; conditions: 168 h; how it was run: as §1
Staphylococcus aureus [28] = experiment: Bactericidal activity against Staphylococcus aureus ATCC 29213 assessed as logarithmic reduction in viable cell numbers at >= MIC after 24 hrs; assay type: functional
Saccharomyces cerevisiae = experiment: Antifungal activity against Saccharomyces cerevisiae by broth microdilution method; assay type: functional
[29] = test system: Staphylococcus lugdunensis; experiment: Antibacterial activity against Staphylococcus lugdunensis by broth microdilution method; assay type: functional
[30] = test system: Staphylococcus saprophyticus; experiment: Antibacterial activity against Staphylococcus saprophyticus by broth microdilution method; assay type: functional
Bacillus subtilis [31] = experiment: Antibacterial activity against Bacillus subtilis bearing FtsZ A47P mutant by broth microdilution method; assay type: functional
Staphylococcus aureus [32] = experiment: Antibacterial activity against methicillin-resistant Staphylococcus aureus by broth microdilution method; assay type: functional
Staphylococcus aureus [33] = experiment: Antibacterial activity against Staphylococcus aureus Smith ATCC 19636 in CD1 mouse septicemia model assessed as survival at 30 mg/kg, sc after 7 days relative to control; assay type: functional; conditions: 168 h, route subcutaneous; how it was run: as §1
Bos taurus [34] = organism: Bos taurus; experiment: Inhibition of bovine brain tubulin polymerization at 64 ug/ml
Staphylococcus aureus [35] = experiment: Antibacterial activity against Staphylococcus aureus Smith ATCC 19636 in iv dosed CD1 mouse septicemia model assessed as survival after 7 days; assay type: functional; how it was run: as §1

CC(=O)O[C@H]1C(=O)[C@@]2(C)[C@H]([C@H](OC(=O)c3ccccc3)[C@]3(O)C[C@H](OC(=O)[C@H](O)[C@@H](NC(=O)c4ccccc4)c4ccccc4)C(C)=C1C3(C)C)[C@]1(OC(C)=O)CO[C@@H]1C[C@@H]2O
Activity (Bos taurus [1]): Active
Activity (Bacillus subtilis [2]): inactive

NC(=O)c1c(F)ccc(OCc2nc3cc(Cl)cnc3s2)c1F
MIC (Staphylococcus aureus [3]): > 512 µg/mL
MIC (Staphylococcus aureus [4]): > 512 µg/mL
MIC (Staphylococcus hominis): 1 µg/mL (≈ 2.81 µM)
Activity (Staphylococcus aureus [5]): Active
MIC (Streptococcus pneumoniae): > 64 µg/mL
Activity (Bos taurus [6]): inactive
MIC (Bacillus subtilis [7]): 8 µg/mL (≈ 22.5 µM)
Activity (Staphylococcus aureus [8]): Dose-dependent effect
ED50 (Staphylococcus aureus [8]; 168 h): 7.3 mg/kg
MIC (Staphylococcus aureus [9]): > 512 µg/mL
IC50 [10]: 155 nM
Activity [11]: Dose-dependent effect
Activity [12]: Active
Activity (Staphylococcus aureus [13]): Active
IC50 (HepG2): > 64 µg/mL
MIC [14]: 0.5 µg/mL (≈ 1.41 µM)
MIC (Haemophilus influenzae): > 64 µg/mL
MIC (Staphylococcus aureus [15]): > 512 µg/mL
ED50 (Staphylococcus aureus [16]): 3.1 mg/kg
MIC (Bacillus subtilis [17]): > 64 µg/mL
MIC (Bacillus subtilis [18]): 0.5 µg/mL (≈ 1.41 µM)
MIC [19]: 1 µg/mL (≈ 2.81 µM)
Activity (Bacillus subtilis [20]): Active
MIC (Bacillus subtilis [21]): 2 µg/mL (≈ 5.62 µM)
MIC (Staphylococcus aureus [22]): > 512 µg/mL
MIC (Staphylococcus aureus [23]): 1 µg/mL (≈ 2.81 µM)
Activity (Staphylococcus aureus [24]): Active
MIC (Staphylococcus warneri): 1 µg/mL (≈ 2.81 µM)
MIC (Escherichia coli): > 64 µg/mL
MIC (Staphylococcus aureus [25]): > 512 µg/mL
MIC (Staphylococcus aureus [26]): 1 µg/mL (≈ 2.81 µM)
MIC (Pseudomonas aeruginosa): > 64 µg/mL
MIC (Enterococcus faecalis): > 64 µg/mL
survival at 30 mg/kg (Staphylococcus aureus [27]): 100%
Activity (Staphylococcus aureus [28]): >3
MIC (Saccharomyces cerevisiae): > 64 µg/mL
MIC [29]: 1 µg/mL (≈ 2.81 µM)
MIC [30]: 1 µg/mL (≈ 2.81 µM)
MIC (Bacillus subtilis [31]): 1 µg/mL (≈ 2.81 µM)
MIC (Staphylococcus aureus [32]): 1 µg/mL (≈ 2.81 µM)
survival at 30 mg/kg (Staphylococcus aureus [33]): 100%
Activity (Bos taurus [34]): inactive
Activity (Staphylococcus aureus [35]): Dose-dependent effect
ED50 (Staphylococcus aureus [35]; 168 h): 10.2 mg/kg

COc1cccc(C(N)=O)c1
MIC (Bacillus subtilis [7]): > 8190 µg/mL
MIC (Bacillus subtilis [17]): 1020 µg/mL (≈ 6770 µM)
MIC (Bacillus subtilis [18]): 2050 µg/mL (≈ 13500 µM)
MIC (Bacillus subtilis [21]): 4100 µg/mL (≈ 27100 µM)
MIC (Staphylococcus aureus [23]): 2050 µg/mL (≈ 13500 µM)
MIC (Bacillus subtilis [31]): > 8190 µg/mL
